≈ marks a conversion by molar mass, not a printed value.
How the values were obtained:
Micrococcus flavus [1] = experiment: Antibacterial activity against Micrococcus flavus ATCC 10240 after 24 hrs by micro dilution method; format: functional; conditions: ATCC 10240, 24 h
Summary of the method: (§1)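 Microdilution MIC in 96-well plates. Bacterial suspensions adjusted in sterile saline to 1.0 × 10^5 CFU/ml, giving 1.0 × 10^4 cfu per well in LB broth. Compounds tested at up to 1 mg/ml. Plates incubated 24 h. MIC taken as the lowest concentration with no visible growth under a binocular microscope. OD at 655 nm was also read against a blank and the positive control. Streptomycin and ampicillin were the positive controls.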

Pseudomonas aeruginosa [2] = experiment: Antibacterial activity against Pseudomonas aeruginosa ATCC 27853 treated for 24 hrs followed by sub-cultivated for 72 hrs by micro dilution method; format: functional
Summary of the method: (§2)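 2 µl from each well was serially subcultured into 100 µl fresh broth per well and incubated a further 72 h. MBC is the lowest concentration with no visible growth, taken as 99.5% killing of the original inoculum. Streptomycin and ampicillin were the positive controls.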

Fulvia fulva [3] = experiment: Antifungal activity against Fulvia fulva after 72 hrs by serial dilution method; format: functional
Summary of the method: (§3)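 Modified microdilution MIC. Spores were washed from malt agar cultures with sterile 0.85% saline containing 0.1% Tween 80 and adjusted to about 1.0 × 10^5 per 100 µl well in malt broth. Compounds were dissolved in DMSO (1 mg/ml). Plates incubated 72 h at 28 °C. MIC is the lowest concentration with no visible growth under a binocular microscope. Bifonazole and ketoconazole were the references.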

Aspergillus niger [4] = experiment: Antifungal activity against Aspergillus niger ATCC 6275 treated for 72 hrs followed by sub-cultivated for 5 days by serial dilution method; format: functional
Summary of the method: (§4)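 MFC obtained after the 72 h, 28 °C malt-broth microdilution (spore inoculum about 1.0 × 10^5 per well, compounds from 1 mg/ml DMSO). 2 µl was serially subcultured into 100 µl broth per well and incubated a further 5 days at 28 °C. MFC is the lowest concentration with no visible growth, taken as 99.5% killing of the original inoculum.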

Enterobacter cloacae [5] = experiment: Antibacterial activity against Enterobacter cloacae human isolate after 24 hrs by micro dilution method; format: functional; summary of the method: as §1
Aspergillus flavus [6] = experiment: Antifungal activity against Aspergillus flavus ATCC 9643 treated for 72 hrs followed by sub-cultivated for 5 days by serial dilution method; format: functional; summary of the method: as §4
Aspergillus versicolor [7] = experiment: Antifungal activity against Aspergillus versicolor ATCC 11730 after 72 hrs by serial dilution method; format: functional; conditions: ATCC 11730, 72 h; summary of the method: as §3
Pseudomonas aeruginosa [8] = experiment: Antibacterial activity against Pseudomonas aeruginosa ATCC 27853 after 24 hrs by micro dilution method; format: functional; conditions: ATCC 27853, 24 h; summary of the method: as §1
Micrococcus flavus [9] = experiment: Antibacterial activity against Micrococcus flavus ATCC 10240 treated for 24 hrs followed by sub-cultivated for 72 hrs by micro dilution method; format: functional; summary of the method: as §2
Salmonella typhimurium [10] = experiment: Antibacterial activity against Salmonella Typhimurium ATCC 13311 after 24 hrs by micro dilution method; format: functional, Salmonella enterica subsp. enterica serovar Typhimurium; conditions: Salmonella enterica, ATCC 13311, 24 h; summary of the method: as §1
Aspergillus niger [11] = experiment: Antifungal activity against Aspergillus niger ATCC 6275 after 72 hrs by serial dilution method; format: functional; conditions: ATCC 6275, 72 h; summary of the method: as §3
Escherichia coli [12] = experiment: Antibacterial activity against Escherichia coli ATCC 35210 treated for 24 hrs followed by sub-cultivated for 72 hrs by micro dilution method; format: functional; summary of the method: as §2
Aspergillus fumigatus [13] = experiment: Antifungal activity against Aspergillus fumigatus human isolate after 72 hrs by serial dilution method; format: functional; summary of the method: as §3
Trichoderma viride [14] = experiment: Antifungal activity against Trichoderma viride IAM 5061 treated for 72 hrs followed by sub-cultivated for 5 days by serial dilution method; format: functional; summary of the method: as §4
Aspergillus flavus [15] = experiment: Antifungal activity against Aspergillus flavus ATCC 9643 after 72 hrs by serial dilution method; format: functional; conditions: ATCC 9643, 72 h; summary of the method: as §3
Aspergillus fumigatus [16] = experiment: Antifungal activity against Aspergillus fumigatus human isolate treated for 72 hrs followed by sub-cultivated for 5 days by serial dilution method; format: functional; summary of the method: as §4
Penicillium ochrochloron [17] = experiment: Antifungal activity against Penicillium ochrochloron ATCC 9112 treated for 72 hrs followed by sub-cultivated for 5 days by serial dilution method; format: functional; summary of the method: as §4
Staphylococcus aureus [18] = experiment: Antibacterial activity against Staphylococcus aureus ATCC 6538 after 24 hrs by micro dilution method; format: functional; conditions: ATCC 6538, 24 h; summary of the method: as §1
Listeria monocytogenes [19] = experiment: Antibacterial activity against Listeria monocytogenes NCTC 7973 after 24 hrs by micro dilution method; format: functional; conditions: NCTC 7973, 24 h; summary of the method: as §1
Staphylococcus aureus [20] = experiment: Antibacterial activity against Staphylococcus aureus ATCC 6538 treated for 24 hrs followed by sub-cultivated for 72 hrs by micro dilution method; format: functional; summary of the method: as §2
Penicillium ochrochloron [21] = experiment: Antifungal activity against Penicillium ochrochloron ATCC 9112 after 72 hrs by serial dilution method; format: functional; conditions: ATCC 9112, 72 h; summary of the method: as §3
Bacillus cereus [22] = experiment: Antibacterial activity against Bacillus cereus clinical isolate after 24 hrs by micro dilution method; format: functional; summary of the method: as §1
Escherichia coli [23] = experiment: Antibacterial activity against Escherichia coli ATCC 35210 after 24 hrs by micro dilution method; format: functional; conditions: ATCC 35210, 24 h; summary of the method: as §1
Trichoderma viride [24] = experiment: Antifungal activity against Trichoderma viride IAM 5061 after 72 hrs by serial dilution method; format: functional; conditions: IAM 5061, 72 h; summary of the method: as §3
Talaromyces funiculosus [25] = experiment: Antifungal activity against Penicillium funiculosum ATCC 36839 treated for 72 hrs followed by sub-cultivated for 5 days by serial dilution method; format: functional; summary of the method: as §4
Talaromyces funiculosus [26] = experiment: Antifungal activity against Penicillium funiculosum ATCC 36839 after 72 hrs by serial dilution method; format: functional; conditions: ATCC 36839, 72 h; summary of the method: as §3
Aspergillus versicolor [27] = experiment: Antifungal activity against Aspergillus versicolor ATCC 11730 treated for 72 hrs followed by sub-cultivated for 5 days by serial dilution method; format: functional; summary of the method: as §4
Enterobacter cloacae [28] = experiment: Antibacterial activity against Enterobacter cloacae human isolate treated for 24 hrs followed by sub-cultivated for 72 hrs by micro dilution method; format: functional; summary of the method: as §2
Salmonella typhimurium [29] = experiment: Antibacterial activity against Salmonella Typhimurium ATCC 13311 treated for 24 hrs followed by sub-cultivated for 72 hrs by micro dilution method; format: functional, Salmonella enterica subsp. enterica serovar Typhimurium; conditions: Salmonella enterica; summary of the method: as §2
Bacillus cereus [30] = experiment: Antibacterial activity against Bacillus cereus clinical isolate treated for 24 hrs followed by sub-cultivated for 72 hrs by micro dilution method; format: functional; summary of the method: as §2
Listeria monocytogenes [31] = experiment: Antibacterial activity against Listeria monocytogenes NCTC 7973 treated for 24 hrs followed by sub-cultivated for 72 hrs by micro dilution method; format: functional; summary of the method: as §2
Fulvia fulva [32] = experiment: Antifungal activity against Fulvia fulva treated for 72 hrs followed by sub-cultivated for 5 days by serial dilution method; format: functional; summary of the method: as §4

| SMILES | MIC (Micrococcus flavus [1]) [µM] | MBC (Pseudomonas aeruginosa [2]) [µM] | MIC (Fulvia fulva [3]) [µM] | MFC (Aspergillus niger [4]) [µM] | MIC (Enterobacter cloacae [5]) [µM] | MFC (Aspergillus flavus [6]) [µM] | MIC (Aspergillus versicolor [7]) [µM] | MIC (Pseudomonas aeruginosa [8]) [µM] | MBC (Micrococcus flavus [9]) [µM] | MIC (Salmonella typhimurium [10]) [µM] | MIC (Aspergillus niger [11]) [µM] | MBC (Escherichia coli [12]) [µM] | MIC (Aspergillus fumigatus [13]) [µM] | MFC (Trichoderma viride [14]) [µM] | MIC (Aspergillus flavus [15]) [µM] | MFC (Aspergillus fumigatus [16]) [µM] | MFC (Penicillium ochrochloron [17]) [µM] | MIC (Staphylococcus aureus [18]) [µM] | MIC (Listeria monocytogenes [19]) [µM] | MBC (Staphylococcus aureus [20]) [µM] | other results |
| --- | --- | --- | --- | --- | --- | --- | --- | --- | --- | --- | --- | --- | --- | --- | --- | --- | --- | --- | --- | --- | --- |
| COc1cc(Cc2n[nH]c(=O)n2C(C)C)c(S(=O)(=O)N(C)C)cc1OC | 390 (≈ 150 µg/mL) | 390 (≈ 150 µg/mL) | 260 (≈ 100 µg/mL) | 390 (≈ 150 µg/mL) | 390 (≈ 150 µg/mL) | 390 (≈ 150 µg/mL) | 130 (≈ 50 µg/mL) | 390 (≈ 150 µg/mL) | 390 (≈ 150 µg/mL) | 390 (≈ 150 µg/mL) | 260 (≈ 100 µg/mL) | 390 (≈ 150 µg/mL) | 30 (≈ 11.5 µg/mL) | 70 (≈ 26.9 µg/mL) | 260 (≈ 100 µg/mL) | 130 (≈ 50 µg/mL) | 390 (≈ 150 µg/mL) | 390 (≈ 150 µg/mL) | 390 (≈ 150 µg/mL) | 390 (≈ 150 µg/mL) | MIC (Penicillium ochrochloron [21]): 130 µM (≈ 50 µg/mL); MIC (Bacillus cereus [22]): 260 µM (≈ 100 µg/mL); MIC (Escherichia coli [23]): 390 µM (≈ 150 µg/mL); MIC (Trichoderma viride [24]): 30 µM (≈ 11.5 µg/mL); MFC (Talaromyces funiculosus [25]): 260 µM (≈ 100 µg/mL); MIC (Talaromyces funiculosus [26]): 260 µM (≈ 100 µg/mL); MFC (Aspergillus versicolor [27]): 390 µM (≈ 150 µg/mL); MBC (Enterobacter cloacae [28]): 390 µM (≈ 150 µg/mL); MBC (Salmonella typhimurium [29]): 390 µM (≈ 150 µg/mL); MBC (Bacillus cereus [30]): 780 µM (≈ 300 µg/mL); MBC (Listeria monocytogenes [31]): 390 µM (≈ 150 µg/mL); MFC (Fulvia fulva [32]): 260 µM (≈ 100 µg/mL) |
| COc1cc(Cc2nnc(NC(C)C)s2)c(S(=O)(=O)N(C)C)cc1OC | 380 (≈ 152 µg/mL) | 380 (≈ 152 µg/mL) | 130 (≈ 52.1 µg/mL) | 750 (≈ 300 µg/mL) | 460 (≈ 184 µg/mL) | 750 (≈ 300 µg/mL) | 250 (≈ 100 µg/mL) | 250 (≈ 100 µg/mL) | 380 (≈ 152 µg/mL) | 250 (≈ 100 µg/mL) | 250 (≈ 100 µg/mL) | 460 (≈ 184 µg/mL) | 130 (≈ 52.1 µg/mL) | 250 (≈ 100 µg/mL) | 250 (≈ 100 µg/mL) | 250 (≈ 100 µg/mL) | 750 (≈ 300 µg/mL) | 380 (≈ 152 µg/mL) | 380 (≈ 152 µg/mL) | 460 (≈ 184 µg/mL) | MIC (Penicillium ochrochloron [21]): 500 µM (≈ 200 µg/mL); MIC (Bacillus cereus [22]): 250 µM (≈ 100 µg/mL); MIC (Escherichia coli [23]): 380 µM (≈ 152 µg/mL); MIC (Trichoderma viride [24]): 130 µM (≈ 52.1 µg/mL); MFC (Talaromyces funiculosus [25]): 500 µM (≈ 200 µg/mL); MIC (Talaromyces funiculosus [26]): 250 µM (≈ 100 µg/mL); MFC (Aspergillus versicolor [27]): 750 µM (≈ 300 µg/mL); MBC (Enterobacter cloacae [28]): 460 µM (≈ 184 µg/mL); MBC (Salmonella typhimurium [29]): 500 µM (≈ 200 µg/mL); MBC (Bacillus cereus [30]): 500 µM (≈ 200 µg/mL); MBC (Listeria monocytogenes [31]): 460 µM (≈ 184 µg/mL); MFC (Fulvia fulva [32]): 250 µM (≈ 100 µg/mL) |
| COc1cc(Cc2n[nH]c(=S)n2C(C)(C)C)c(S(=O)(=O)N(C)C)cc1OC | 240 (≈ 99.5 µg/mL) | 420 (≈ 174 µg/mL) | 240 (≈ 99.5 µg/mL) | 360 (≈ 149 µg/mL) | 240 (≈ 99.5 µg/mL) | 360 (≈ 149 µg/mL) | 240 (≈ 99.5 µg/mL) | 240 (≈ 99.5 µg/mL) | 420 (≈ 174 µg/mL) | 240 (≈ 99.5 µg/mL) | 240 (≈ 99.5 µg/mL) | 420 (≈ 174 µg/mL) | 20 (≈ 8.29 µg/mL) | 240 (≈ 99.5 µg/mL) | 240 (≈ 99.5 µg/mL) | 120 (≈ 49.7 µg/mL) | 360 (≈ 149 µg/mL) | 240 (≈ 99.5 µg/mL) | 240 (≈ 99.5 µg/mL) | 420 (≈ 174 µg/mL) | MIC (Penicillium ochrochloron [21]): 120 µM (≈ 49.7 µg/mL); MIC (Bacillus cereus [22]): 240 µM (≈ 99.5 µg/mL); MIC (Escherichia coli [23]): 240 µM (≈ 99.5 µg/mL); MIC (Trichoderma viride [24]): 240 µM (≈ 99.5 µg/mL); MFC (Talaromyces funiculosus [25]): 240 µM (≈ 99.5 µg/mL); MIC (Talaromyces funiculosus [26]): 120 µM (≈ 49.7 µg/mL); MFC (Aspergillus versicolor [27]): 360 µM (≈ 149 µg/mL); MBC (Enterobacter cloacae [28]): 420 µM (≈ 174 µg/mL); MBC (Salmonella typhimurium [29]): 420 µM (≈ 174 µg/mL); MBC (Bacillus cereus [30]): 480 µM (≈ 199 µg/mL); MBC (Listeria monocytogenes [31]): 420 µM (≈ 174 µg/mL); MFC (Fulvia fulva [32]): 240 µM (≈ 99.5 µg/mL) |

Reference: ChEMBL document CHEMBL1944580, “Synthesis of novel sulfonamide-1,2,4-triazoles, 1,3,4-thiadiazoles and 1,3,4-oxadiazoles, as potential antibacterial and antifungal agents. Biological evaluation and conformational analysis studies” (2012)
